Only a sample is shown.
HKDC1 act: activators of human hexokinase HKDC1 | Q2TB90 | recombinant HKDC1, G6PDH/diaphorase resazurin fluorescence; hits give low values | activity change, negative = activation, % at 20 µM | hit rate 0.056% among 340,000 | AID 493187;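 active means activation of 40% or more at 20 µM, a change of -40% or lower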
Target sequence (Q2TB90 whole entry, looked up): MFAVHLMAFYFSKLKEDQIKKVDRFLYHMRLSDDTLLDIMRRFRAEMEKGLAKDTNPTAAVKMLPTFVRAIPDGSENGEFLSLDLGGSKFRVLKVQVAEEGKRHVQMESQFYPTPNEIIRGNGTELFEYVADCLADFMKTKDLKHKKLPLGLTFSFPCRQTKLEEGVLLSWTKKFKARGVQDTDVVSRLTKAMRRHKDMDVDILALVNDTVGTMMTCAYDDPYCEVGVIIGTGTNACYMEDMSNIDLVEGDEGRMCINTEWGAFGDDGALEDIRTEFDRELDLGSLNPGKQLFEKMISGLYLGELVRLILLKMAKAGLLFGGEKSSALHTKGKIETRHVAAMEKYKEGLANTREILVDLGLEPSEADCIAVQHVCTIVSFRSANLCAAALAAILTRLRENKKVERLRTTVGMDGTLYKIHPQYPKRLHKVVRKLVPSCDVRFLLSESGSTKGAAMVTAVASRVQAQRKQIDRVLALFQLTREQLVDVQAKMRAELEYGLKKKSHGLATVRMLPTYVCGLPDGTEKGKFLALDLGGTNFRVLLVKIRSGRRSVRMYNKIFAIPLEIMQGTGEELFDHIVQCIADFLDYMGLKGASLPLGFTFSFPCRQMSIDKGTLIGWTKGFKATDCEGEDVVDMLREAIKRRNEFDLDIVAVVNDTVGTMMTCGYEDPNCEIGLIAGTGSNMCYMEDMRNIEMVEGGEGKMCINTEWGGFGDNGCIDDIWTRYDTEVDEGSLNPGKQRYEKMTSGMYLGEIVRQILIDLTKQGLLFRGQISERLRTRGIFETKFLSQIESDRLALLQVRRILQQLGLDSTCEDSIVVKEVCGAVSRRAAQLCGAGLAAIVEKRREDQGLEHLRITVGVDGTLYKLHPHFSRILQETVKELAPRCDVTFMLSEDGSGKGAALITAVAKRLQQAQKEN
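Material – in-house human HKDC1 enzyme, G6PDH and diaphorase coupling enzymes · Input – HKDC1 at 5 µg/mL final · Buffer or medium – pH 8.0 Tris with MgCl2 · Dosing – single compound dose of 20 µM, 1% DMSO final · Incubation – 90 min, room temperature · Technique – resorufin fluorescence from 100 µM resazurin, NADP 1 mM, Ex 525/Em 613 nm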
Starred values were filed as active, the others as inactive.

CC(=O)c1ccc(NC(=O)c2ccc3nc(-c4ccco4)c(-c4ccco4)nc3c2)cc1 was read as HKDC1 act 41.
For O=Cc1ccc(Sc2nnc(-c3ccccc3)o2)c([N+](=O)[O-])c1 the results were HKDC1 act 43.
For O=C(NCc1ccccn1)c1cc(S(=O)(=O)N2CCN(c3ccccc3)CC2)ccc1Cl the results were HKDC1 act 73.
COC(=O)Cn1c2ccc(F)cc2c2nc(C)sc21 was read as HKDC1 act -92*.
Screening O=C(NC1=C(NC2CCS(=O)(=O)C2)C(=O)c2ccccc2C1=O)c1ccccc1 (stereo unspecified) returned HKDC1 act 53.
Screening O=C1C=CC(=O)C(CNc2ccc(C(=O)OCc3ccccc3)cc2)=C1 returned HKDC1 act 47.
Screening CC1COCC(C)N1C1=C(Cl)C(=O)c2ccccc2C1=O (stereo unspecified) returned HKDC1 act 38.
`CCOC(=O)c1c(C)sc2c1N(C(=O)CCl)c1cc(Cl)ccc1S2` gave HKDC1 act 45.
For CCOc1ccccc1Nc1nnc(SCc2nnc(-c3cc(OC)c(OC)c(OC)c3)o2)s1 the results were HKDC1 act 48.
COc1ccc(C2=NNC(=Nc3cc(S(=O)(=O)N(C)C)ccc3C)SC2)c(OC)c1 was read as HKDC1 act -125*.
Screening CC(C)Nc1nnc(SCC(=O)Nc2ccc3c(c2)C(=O)c2ccccc2C3=O)s1 returned HKDC1 act 43.
Cc1nnc(N=c2ssnc2Cl)o1 was read as HKDC1 act -88*.
Screening CN1CCN(C2=C(Cl)C(=O)C(c3cnc(N4CCCCC4)s3)=C(Cl)C2=O)CC1 returned HKDC1 act 55.
For COC(=O)CCC(=O)OC1(C)C(=O)C2=CN(C3CCCC3)C(c3ccc(OC)cc3)=CC2=C(Br)C1=O (stereo unspecified) the results were HKDC1 act 38.
`CCc1ccc(C2=NNC(=Nc3cccc(S(=O)(=O)N(C)C)c3)SC2)cc1` gave HKDC1 act -177*.
Screening O=C(CSc1n[nH]c(-c2cccnc2)n1)Nc1ccc([N+](=O)[O-])cc1Br returned HKDC1 act 46.
`O=C1C(Nc2ccc(O)cc2)=C/C(=N/S(=O)(=O)c2cccs2)c2ccccc21` gave HKDC1 act 60.
For COc1cc(/C=C2\SC(=O)N(c3ccc(Cl)cc3)C2=O)cc([N+](=O)[O-])c1O the results were HKDC1 act 44.
O=C(O)c1cc(O)c2c(c1)[C@@H]([C@H]1c3cc(C(=O)O)cc(O)c3C(=O)c3c(O[C@@H]4O[C@H](CO)[C@@H](O)[C@H](O)[C@H]4O)cccc31)c1cccc(OC3O[C@H](CO)[C@@H](O)[C@H](O)[C@H]3O)c1C2=O (stereo partly specified) was read as HKDC1 act 83.
Screening O=C(OCn1ncc(Cl)c(Cl)c1=O)c1ccc(C(F)(F)F)cc1 returned HKDC1 act 46.
`O=C(NNC(=O)c1cccnc1)NC1CCCCC1` gave HKDC1 act -60*.
Screening COc1ccc(-c2cc(N)n(CCC#N)n2)c(OC)c1 returned HKDC1 act 40.
`CCOC(=O)/C=C(\C)Sc1cc(O)c2ccccc2c1O` gave HKDC1 act 57.
For CCOC(=O)C1=C(Cc2ccc(OC)cc2)C(=O)c2ccccc2C1=O the results were HKDC1 act 71.
`Cc1cc2cc(CCNC(=O)c3ccc(S(=O)(=O)N4CCOCC4)cc3)c(=O)[nH]c2cc1C` gave HKDC1 act 41.
O=C(/C=C/c1ccc(Cl)cc1)c1ccc([N+](=O)[O-])o1 was read as HKDC1 act 54.
For NNc1ncnc2sc3c(c12)CCC3 the results were HKDC1 act -102*.
`Cc1cc(C)n(CCC(=O)N/N=C/c2ccc(O)cc2O)n1` gave HKDC1 act -42*.
`COc1cc(N=c2ssnc2Cl)c(OC)cc1Cl` gave HKDC1 act -46*.
Screening CCC(C)C(N)C1=NC(C(=O)N[C@@H](CC(C)C)C(=O)N[C@H](CCC(=O)[O-])C(=O)N[C@H](C(=O)N[C@H]2CCCCNC(=O)[C@H](CC(N)=O)NC(=O)[C@@H](CC(=O)[O-])NC(=O)[C@H](Cc3cnc[nH]3)NC(=O)[C@@H](Cc3ccccc3)NC(=O)[C@H]([C@@H](C)CC)NC(=O)[C@@H](CCCN)NC2=O)[C@@H](C)CC)CS1.[Zn+2] (stereo partly specified) returned HKDC1 act 92.
O=C1C=C(N(CCO)Cc2ccccc2)c2ccccc2C1=O was read as HKDC1 act 35.
`CCN(CC)c1ccc(C(=C2C=CC(=[N+](CC)CC)C=C2)c2ccc(N(CC)CC)cc2)cc1` gave HKDC1 act 54.
CC(=O)c1cc(O)c2ccccc2c1O was read as HKDC1 act 44.
`CCCCNCCOCCOc1ccccc1-c1ccccc1` gave HKDC1 act -59*.
COc1ccc(-n2cccc2/C=C2\C(=N)N3N=C(c4ccco4)SC3=NC2=O)cc1 was read as HKDC1 act 35.
`COP(=O)(OC)c1ccc(NCc2cc(O)ccc2O)cc1` gave HKDC1 act 43.
Screening Cc1[nH]c2ccccc2c1C1=CC(=O)C=CC1=O returned HKDC1 act 58.

Compound activity deposited in PubChem by Sanford-Burnham Center for Chemical Genomics.
